The source of these data is ChEMBL document CHEMBL1128214, “Structure-based design of sulfonamide-substituted non-peptidic HIV protease inhibitors” (J Med Chem, 1995).

Series [1] concerns the target Human immunodeficiency virus type 1 protease (Human immunodeficiency virus 1, UniProt Q72874). The series can be described thus: Inhibitory activity against HIV-1 protease.
Series [2] deals with Human immunodeficiency virus 1. Put plainly: Antiviral potency of compound determined against human immunodeficiency virus type 1. In kind it is functional, organism-based. An outline of the steps:
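Antiviral activity measured in MT4 cells acutely infected with HIV-1 IIIB; potency reported as IC50.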

Series [3] in a line: Maximum concentration was determined in an aqueous sodium hydroxide solution adjusted to pH 10 at 10 mg/kg dosage administered perorally in dog. Further details: dose 10 mg/kg, route oral. Type of series: ADME, organism-based, Canis lupus familiaris. The conditions noted are these: in vivo, po. An outline of the steps: (§1)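 Single oral dose given as an aqueous sodium hydroxide solution adjusted to pH 10. Plasma concentrations were followed over time. Cmax, tmax and bioavailability (F) were calculated from the time-course data by noncompartmental analysis. Values are mean ± SD.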

A short description of series [4]: Maximum concentration was determined in an aqueous sodium hydroxide solution adjusted to pH 10 at 5 mg/kg dosage administered perorally in rats. Further details: dose 5 mg/kg, route oral. The conditions noted are these: rat, in vivo, po. Type of series: ADME, organism-based. The procedure, abridged: as §1
Series [5] in a line: Time of maximum concentration was determined in an aqueous sodium hydroxide solution adjusted to pH 10 at 10 mg/kg dosage administered perorally in dog. Type of series: ADME, organism-based, Canis lupus familiaris. Also on record: dose 10 mg/kg, route oral. The conditions noted are these: in vivo, po. The procedure, abridged: as §1
Series [6] in a line: Time of maximum concentration was determined in an aqueous sodium hydroxide solution adjusted to pH 10 at 5 mg/kg dosage administered perorally in rats. Also on record: dose 5 mg/kg, route oral. In kind it is ADME, organism-based. The conditions noted are these: rat, in vivo, po. An outline of the steps: as §1
Series [7] can be described thus: Bioavailability (F) was determined in an aqueous sodium hydroxide solution adjusted to pH 10 at 10 mg/kg dosage administered perorally in dog. In kind it is ADME, organism-based. The conditions noted are these: eutheria, in vivo, po. An outline of the steps:
as §1

A short description of series [8]: Bioavailability (F) was determined in an aqueous sodium hydroxide solution adjusted to pH 10 at 5 mg/kg dosage administered perorally in rats. The conditions noted are these: eutheria, in vivo, po. In kind it is ADME, organism-based. An outline of the steps: as §1
A short description of series [9]: The steady-state volume of distribution was determined in an aqueous sodium hydroxide solution adjusted to pH 10 at 2.5 mg/kg administered intravenously dosage in rats. The conditions noted are these: rat, in vivo, iv, read-out: Vss. In kind it is ADME, organism-based. Also on record: dose 2.5 mg/kg, route intravenous. An outline of the steps: (§2)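 Plasma concentration–time data were analysed by noncompartmental methods. The […] (β) and half-life were estimated, and total body clearance and steady-state volume of distribution were calculated. Values are mean ± SD.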

Series [10] in a line: The total body administered intravenously in dog. In kind it is ADME, organism-based, Canis lupus familiaris. The conditions noted are these: in vivo, iv, read-out: Vss. The procedure, abridged: as §2
Series [11] can be described thus: The half life time estimated was determined in an aqueous sodium hydroxide solution adjusted to pH 10 at 5 mg/kg dosage administered intravenously in dog. In kind it is ADME, organism-based. Further details: dose 5 mg/kg, route intravenous. The conditions noted are these: in vivo, iv. The procedure, abridged:
as §2

A short description of series [12]: The half life time estimated was determined in an aqueous sodium hydroxide solution adjusted to pH 10 at 2.5 mg/kg dosage administered intravenously in rats. In kind it is ADME, organism-based. Also on record: dose 2.5 mg/kg, route intravenous. The conditions noted are these: rat, in vivo, iv. The procedure, abridged:
as §2

pIC50, pKi: −log10 of the molar value.

The term pKi denotes the Ki on a negative log10 scale, so that one unit is a factor of ten. A word on the pIC50: it is the negative decadic logarithm of the IC50, by convention in mol/L. Higher therefore signals a low IC50. Molecule `Cc1ccccc1S(=O)(=O)Nc1cccc(C(c2c(O)c3c(oc2=O)CCCCCC3)C2CC2)c1` (stereo not drawn) gave a pKi in series [1] of 8.05. In series [2], the pIC50 was < 5.00.
In the case of `Cc1ccc(S(=O)(=O)Nc2cccc(C(c3c(O)c4c(oc3=O)CCCCCC4)C3CC3)c2)cc1` (stereo not drawn), the negative logarithm of the Ki (pKi) in [1] was 8.52. Besides, in series [2], the negative-log IC50 (pIC50) was 5.44.
For orientation: Cmax means the highest concentration seen after dosing. As usually defined, the Tmax is the time at which the peak concentration occurs. By bioavailability is commonly meant the share of a dose that reaches the circulation, judged against a reference dose that is usually intravenous. Low values mean little systemic uptake, high ones much systemic uptake. Usually half-life stands for the time in which the quantity being followed falls by half. Turning to `N#Cc1ccc(S(=O)(=O)Nc2cccc(C(c3c(O)c4c(oc3=O)CCCCCC4)C3CC3)c2)cc1` (stereo not drawn), the Cmax in series [3] stood at 156 µM; in [4], 24.2 µM. The Tmax in series [5] and in [6] was 1 h each time. Moreover, the bioavailability was 76.7% in series [7] and 41.9% in series [8]. Besides, the figures for the Vd in [9] and in [10] were 0.11 L/kg and 0.084 L/kg, respectively. For the same molecule, the half-life is 6.3 h in series [11] and 3 h in [12]. Further, the pIC50 in series [2] was 5.82.
`Cc1cccc(S(=O)(=O)Nc2cccc(C(c3c(O)c4c(oc3=O)CCCCCC4)C3CC3)c2)c1` (stereo not drawn) gave a negative logarithm of the Ki (pKi) in series [1] of 8.30. This molecule gave a pIC50 in series [2] of 5.40.
In series [2], `O=c1c2c(oc(O)c1C(c1cccc(NS(=O)(=O)c3ccccc3)c1)C1CC1)CCCCCC2` (stereo not drawn) showed a negative-log IC50 (pIC50) of 5.30.
